Measurements: ChEMBL document CHEMBL1133697, “New selective and potent 5-HT(1B/1D) antagonists: chemistry and pharmacological evaluation of N-piperazinylphenyl biphenylcarboxamides and biphenylsulfonamides” (J Med Chem, 2000)

Key:
[1] = target: T1, 5-hydroxytryptamine receptor 1A (Rattus norvegicus, UniProt P19327); test: Inhibition activity against 5-hydroxytryptamine 1A receptor in rat hippocampus membranes using radio binding assays; format: cell membranes, Membrane
T1 sequence (P19327 whole entry): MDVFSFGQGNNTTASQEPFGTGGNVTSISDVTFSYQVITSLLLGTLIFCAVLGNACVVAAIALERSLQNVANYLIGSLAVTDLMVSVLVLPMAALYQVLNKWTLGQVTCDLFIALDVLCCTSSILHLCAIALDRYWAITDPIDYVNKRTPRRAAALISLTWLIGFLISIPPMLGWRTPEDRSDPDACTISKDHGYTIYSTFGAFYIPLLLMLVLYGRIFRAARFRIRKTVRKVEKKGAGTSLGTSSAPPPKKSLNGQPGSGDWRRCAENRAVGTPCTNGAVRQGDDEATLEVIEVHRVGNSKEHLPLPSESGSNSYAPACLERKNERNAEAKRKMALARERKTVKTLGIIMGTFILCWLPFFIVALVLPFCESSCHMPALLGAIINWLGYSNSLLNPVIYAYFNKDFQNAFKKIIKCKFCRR
Method in brief: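 Displacement of 0.5 nM [3H]8-OH-DPAT from 5-HT1A sites in rat hippocampal membranes, following a previously reported method. IC50 in nM, mean of at least 3 determinations ±SEM unless indicated otherwise.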

[2] = target: Serotonin (5-HT) receptor (Homo sapiens) (UniProt P30939+P41595+Q13639+P28222+P46098+P08908+P28221+P28223+P28335+P28566+P34969+P50406+P47898+A5X5Y0+O95264+Q70Z44+Q8WXA8); test: 5-hydroxytryptamine level in K+ induced 5-hydroxytryptamine release in guinea pig cortex.; format: functional, tissue-based; details: Cavia porcellus, target entry is the homologue from another species
Method in brief: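 Guinea pig (male Dunkin-Hartley) cerebral cortex slices loaded with [3H]5-HT for 30 min, then superfused with oxygenated Krebs solution. Two 4-min 30 mM K+ pulses at 68 and 108 min (S1, S2). Sumatriptan 3 µM, alone or with test compound at 30 nM, 300 nM or 3 µM, given before and during S2. Tabulated value is at 300 nM, reported as % of control S2/S1 ratio; mean (SEM) of 3-4 determinations.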

[3] = Partition coefficient (logP); details: octanol/water
[4] = pA2 value for the effect in RSV model.; format: functional
Method in brief: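 Isolated rabbit saphenous vein segments were held in organ baths and given two cumulative sumatriptan concentration-response curves. The second curve was run after 60 min incubation with antagonist or vehicle. Apparent pA2 was derived from a single antagonist concentration in at least three preparations.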

[5] = Partition coefficient (logD7.4); details: octanol/water, pH 7.4
[6] = target: 5-hydroxytryptamine receptor 1B (Rattus norvegicus, UniProt P28564); test: Inhibition affinity against 5-HT-1B receptor in rat frontal cortex using radio binding assay; format: tissue-based
5-hydroxytryptamine receptor 1B, sequence (P28564 whole entry): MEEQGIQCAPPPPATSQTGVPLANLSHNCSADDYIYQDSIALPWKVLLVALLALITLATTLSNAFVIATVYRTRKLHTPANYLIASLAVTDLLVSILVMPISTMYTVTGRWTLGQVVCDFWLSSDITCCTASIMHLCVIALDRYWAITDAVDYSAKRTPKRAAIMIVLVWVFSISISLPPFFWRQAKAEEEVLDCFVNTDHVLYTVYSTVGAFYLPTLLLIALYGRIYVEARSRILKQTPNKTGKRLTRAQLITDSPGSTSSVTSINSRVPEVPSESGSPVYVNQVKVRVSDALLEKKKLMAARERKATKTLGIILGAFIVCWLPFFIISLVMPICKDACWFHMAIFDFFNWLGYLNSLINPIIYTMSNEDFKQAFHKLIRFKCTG

[7] = target: Sodium-dependent serotonin transporter (Homo sapiens, UniProt P31645); test: Inhibition of 5-hydroxytryptamine reuptake
Sodium-dependent serotonin transporter, sequence (P31645 whole entry): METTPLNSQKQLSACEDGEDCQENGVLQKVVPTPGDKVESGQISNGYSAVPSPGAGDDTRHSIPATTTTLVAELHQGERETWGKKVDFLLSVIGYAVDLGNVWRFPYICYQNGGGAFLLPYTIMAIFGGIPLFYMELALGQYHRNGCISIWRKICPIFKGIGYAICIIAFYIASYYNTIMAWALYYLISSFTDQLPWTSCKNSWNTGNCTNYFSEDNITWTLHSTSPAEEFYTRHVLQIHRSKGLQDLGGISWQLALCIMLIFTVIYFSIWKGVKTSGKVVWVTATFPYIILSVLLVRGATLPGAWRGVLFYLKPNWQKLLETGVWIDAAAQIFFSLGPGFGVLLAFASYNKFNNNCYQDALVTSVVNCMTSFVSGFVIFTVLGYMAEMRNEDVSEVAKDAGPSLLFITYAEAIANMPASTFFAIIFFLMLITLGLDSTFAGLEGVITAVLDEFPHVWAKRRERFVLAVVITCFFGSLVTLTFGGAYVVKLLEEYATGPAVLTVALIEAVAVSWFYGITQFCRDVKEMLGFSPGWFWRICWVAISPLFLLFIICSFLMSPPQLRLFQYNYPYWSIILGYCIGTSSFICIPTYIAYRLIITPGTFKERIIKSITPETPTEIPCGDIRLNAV

SMILES | IC50 [1] [µM] | Control [2] [%] | logP [3] | pA2 [4] | logD [5] | IC50 [6] [µM] | IC50 [7] [µM]
COc1ccc(NC(=O)c2ccc(-c3ccc(C(N)=O)cc3C)cc2)cc1N1CCN(C)CC1 | 0.057 | 162 | 3.6 | 10 | 3.18 | 0.0013 | > 1
COc1ccc(NS(=O)(=O)c2ccc(-c3ccc(-c4nnc(C)o4)cc3C)cc2)cc1N1CCN(C)CC1 | 0.7 | 155 | 4.04 | 7 | 3.6 | 0.06 | > 1
COc1ccc(NC(=O)c2ccc(-c3ccc(C(=N)N)cc3C)cc2)cc1N1CCN(C)CC1 | 0.023 | 155 | 3.61 | 9.6 | -0.35 | 0.0005 | 0.407
Cc1nnc(-c2ccc(-c3ccc(C(=O)Nc4ccc(OS(C)(=O)=O)c(N5CCN(C)CC5)c4)cc3)c(C)c2)o1 | 7 | 166 | 3.38 | 8.3 | 2.96 | 0.07 | 3.8
COc1ccc(NC(=O)c2ccc(-c3ccc(-c4nnc(C)o4)cc3C)cc2)cc1N1CCN(C)CC1 | > 1 | 147 |  | 9.1 |  | 0.00093 | > 1
Cc1nc(-c2ccc(-c3ccc(C(=O)Nc4ccc(OS(=O)(=O)C(F)(F)F)c(N5CCN(C)CC5)c4)cc3)c(C)c2)no1 | > 10 |  | 6.06 |  | 5.64 | 0.7 | > 1
Cc1nc(-c2ccc(-c3ccc(C(=O)N4CCc5cc6c(cc54)C4(CCN(C)CC4)CO6)cc3)c(C)c2)no1 [SB-224289] |  | 134 | 6.29 | 7.4 | 4.64 | 0.002 | 4.7
Cc1nc(-c2ccc(-c3ccc(C(=O)Nc4ccc(O)c(N5CCN(C)CC5)c4)cc3)c(C)c2)no1 | > 1 | 122 | 4.33 | 7.3 | 3.91 | 0.0073 | > 1
Cc1nnc(-c2ccc(-c3ccc(C(=O)Nc4ccc(O)c(N5CCN(C)CC5)c4)cc3)c(C)c2)o1 | > 0.1 | 147 | 3.54 | 8 | 3.12 | 0.0063 | 4.7
COc1ccc(NC(=O)c2ccc(-c3ccc(-c4noc(C)n4)cc3C)cc2)cc1N1CCN(C)CC1 [GR-127935] | 0.425 |  | 4.9 | 9.9 | 4.48 | 0.0016 | 1
Cc1nc(-c2ccc(-c3ccc(C(=O)Nc4ccc(OCCF)c(N5CCN(C)CC5)c4)cc3)c(C)c2)no1 | 5 | 107 | 5.33 | 8.3 | 4.91 | 0.01 | 0.9
